# Screening results as filed in PubChem.
# HNF4A DNA FP = change in binding of human HNF4A to DNA, primary screen, biochemical, fluorescence polarization, FITC-DNA | Hepatocyte nuclear factor 4-alpha (Homo sapiens), P41235 | 1 h | activity change, % at 10 µM | actives 0.3% (n = 360,000); in the data active means activity change above about 30%, passing the limit was not always enough
# Myeloid diff 2 = induction of myeloid progenitor differentiation, primary screen, cell-based, flow cytometry, MLPCN library; ER-HoxA9 myeloid progenitors, lysozyme-GFP differentiation; calls only at 10 µM; actives 1% (n = 360,000);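 active means normalized GFP-positive differentiation at or above the plate's own cutoff, the solvent-only control mean plus 3 SD; inconclusive means no clear call, values can overlap the other calls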;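 further: cells exposed to compound for four days before flow analysis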
# Exocytosis inh = LAMP-1 surface exposure blockers, TALL-104 cells – cell-based, flow cytometry, MLPCN library, primary screen | inhibition, % at 10 µM | AID 651702, 2012 | actives 0.66% (n = 360,000) | TALL-104 LAMP-1 surface exposure; cells stimulated with thapsigargin and PMA;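 active means inhibition above about 55%, limit read from the data; inconclusive means no clear call, values can overlap the other calls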
# CSN inh = inhibitors of CSN-mediated cullin deneddylation, primary screen, biochemical, fluorescence polarization, uHTS; COP9 signalosome complex subunit 5 (Homo sapiens), Q92905; actives 0.38% (n = 360,000); AID 651999, 2013; Purified CSN, SCF-Nedd8-OG deneddylation; inhibition, % at 12.5 µM;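 active means pattern-corrected inhibition above about 35%, with an unprinted fluorescence ratio check between 0.5 and 1.5, limit read from the data, passing the limit was not always enough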;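 further: 0% = enzyme with substrate and 100% = substrate without enzyme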
# Target sequence (Q92905 whole entry, looked up, one chain of several): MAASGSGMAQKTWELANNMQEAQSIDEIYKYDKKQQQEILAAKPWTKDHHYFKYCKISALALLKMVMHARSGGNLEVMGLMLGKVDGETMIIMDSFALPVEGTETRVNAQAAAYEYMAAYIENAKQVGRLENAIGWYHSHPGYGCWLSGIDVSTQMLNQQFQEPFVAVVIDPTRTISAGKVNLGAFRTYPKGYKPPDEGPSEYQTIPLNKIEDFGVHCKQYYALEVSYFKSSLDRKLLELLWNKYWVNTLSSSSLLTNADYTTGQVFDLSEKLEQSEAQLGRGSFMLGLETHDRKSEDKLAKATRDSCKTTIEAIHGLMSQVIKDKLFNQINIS
#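 Test system: purified human Csn5 enzyme expressed in HEK293T cells. Amount: 0.24 nM enzyme. Reagent: SCFSkp2-Nedd8OG substrate at 10 nM final. Schedule: 90 min incubation of compound, enzyme and substrate at room temperature. Detection: fluorescence polarization. Read-out: % inhibition of substrate cleavage by Csn5.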
# Exocytosis CP01 = inhibitors of lytic granule exocytosis, confirmation, TALL-104 cells, flow cytometry, Cherry Pick01. inhibition, % at 10 µM. actives 11% (n = 1,500). LAMP-1 externalization; stimulated with PMA plus thapsigargin. shares compounds with Exocytosis inh. AID 651954, 2012; in the data active means inhibition above about 60%;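 further: 0% = stimulated vehicle wells and 100% = unstimulated wells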
# Numbers without * were called inactive; i = inactive; ? = inconclusive; / = not tested or not shown. Compounds with a hit are over-represented: about 2.2% of the library has one in this group of screens.
SMILES,HNF4A DNA FP,Myeloid diff 2,Exocytosis inh,CSN inh,Exocytosis CP01
O=C(Nc1ccccc1-c1nc2ccccc2s1)c1ccco1,-1,i,71*,1,-2
CSCC[C@H](N)C(=O)N1CCC(C(=O)N[C@H](C)C(=O)Nc2ccc(C(C)C)cc2)CC1,-1,i,-2,0,/
Cc1ccc(Cc2c(-c3ccccc3)nc3c(C)cc(Br)cn23)cc1,6,i,-2,-3,/
CCc1ccc(NCc2ccc(OC)c(Cn3ccnc3)c2)cc1,-4,i,58*,3,-13
COc1cc(OC)cc(C(=O)N2CCN(Cc3ccc4c(c3)OCO4)CC2)c1,-4,i,6,4,/
O=C1NC[C@@H](c2ccccc2)OC(=O)[C@@H](Cc2ccc(F)cc2)CC/C=C/C[C@H]1CC(=O)N(CCO)Cc1ccccc1,7,?,16,-4,/
CCOc1ccc(-c2csc(/C(C#N)=C\c3ccc(O)c([N+](=O)[O-])c3)n2)cc1,4,i,32,4,/
Cc1cc(C)nc(N/N=C/c2ccccc2OCc2ccc([N+](=O)[O-])cc2)n1,-1,i,0,0,/
CN(C)CCCn1c2c3ccccc3ccc2c2oc(=O)c3ccccc3c21,4,?,56*,-64,23
CC(=O)Cn1cnc2c(sc3nc(C)cc(C)c32)c1=O,4,i,-6,8,/
O=C(O)c1cc(S(=O)(=O)N2CCOCC2)c[nH]1,-2,i,24,3,/
CCCCCCNC(=O)c1cccc(-c2ccc(C)c3ccccc23)n1,-6,i,58*,0,-12
COC(=O)C(NC(=O)CCC(=O)N[C@@H](C(=O)OC)c1ccccc1)c1ccccc1 (some centres undefined),6,i,4,-2,/
CCN(CC#CCC(O)(c1ccccc1)c1ccccc1)C(C)C,0,i,-8,-10,/
CC1=Nc2ccccc2/C1=C\c1nc(-c2ccc(F)cc2)oc1O,14,i,76*,3,36
CCn1nc(C(=O)Nc2nc(-c3ccccn3)cs2)c2ccccc2c1=O,-1,i,2,2,/
O=C(COC(=O)CNS(=O)(=O)c1ccc(Cl)cc1)NC1CCCCC1,-2,i,0,2,/
CCOC(=O)c1c(NC(=O)CCC(=O)O)sc2c1CCCCC2,4,i,-7,-7,/
COC(=O)CSc1nnc(CNC(=O)c2ccccc2OC)n1C,0,i,1,-6,/
COc1ccc(S(=O)(=O)N2CCOCC2)cc1NC(=O)CN1C(=O)NC(C)(C2CC2)C1=O (centres undefined),0,i,-4,-2,/
c1ccc(CN2CCN(C3CCCSc4ccccc43)CC2)cc1 (centres undefined),3,i,60*,2,-13
CCn1cc(/C=C/c2cc[n+](C)cc2)c2ccccc21,81,?,0,-73,/
N#Cc1ccc(NC(=O)Nc2ccc(Oc3ccc(NC(=O)Nc4ccc(C#N)cc4)cc3)cc2)cc1,2,i,62*,1,81*
N#Cc1ccccc1S(=O)(=O)N1CCN(S(=O)(=O)c2ccc(Br)c(C(=O)O)c2)CC1,-1,i,59*,-4,-14
Cc1ccc(S(=O)(=O)N2C[C@H]3[C@H]4C(=O)N(c5ccccc5)C(=O)[C@H]4C[C@H](OC(=O)Nc4c(C)noc4C)[C@@]3(O)C2)cc1,0,i,0,4,/
Cc1ccc(N(CC(=O)NC2CCCCC2)C(=O)CCC(=O)Nc2nccs2)cc1,0,i,-3,-3,/
Cc1ccc(S(=O)(=O)N2CCN(c3ccccc3)CC2)s1,-2,i,1,-2,/
c1ccc(CCC2Cc3ccccc3N2)cc1 (centres undefined),4,i,-6,-5,/
CCCCCc1c(-c2ccc(OC)cc2)ncn1CCc1ccccc1OC,3,i,68*,3,17
COc1ccc2[nH]c(=O)c(CN(CC3CCCO3)C(=S)Nc3ccccc3)cc2c1 (centres undefined),-2,i,-2,7,/
